Source: ChEMBL document CHEMBL5331111, “Synthetic Biology Facilitates Semisynthetic Development of Type V Glycopeptide Antibiotics Targeting Vancomycin-Resistant Enterococcus” (J Med Chem, 2023)
Values after ≈ are worked out from the molar mass of the structure shown.

Experiments:
Format in all cases: functional
[1] = tested on: Enterococcus faecalis; experiment: Antibacterial activity against vancomycin-resistant Enterococcus faecalis ATCC 51299 assessed as inhibition of bacterial growth by Mueller-Hinton broth based assay
[2] = tested on: Enterococcus faecium; experiment: Antibacterial activity against Enterococcus faecium WCC 0491 assessed as inhibition of bacterial growth by Mueller-Hinton broth based assay
[3] = tested on: Mycolicibacterium smegmatis; experiment: Antimycobacterial activity against Mycobacterium smegmatis MC2 155 assessed as inhibition of bacterial growth measured after 2 days by resazurin dye based analysis; settings: MC2 155, 48 h, time 2 day
Summary of the method: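 Strains grown in 7H9 broth with 0.2% glycerol, 10% OADC and 0.05% Tween-80. Inoculum was about 5 × 10^5 CFU/mL, checked by plating on 7H10/OADC agar to be 3–8 × 10^5. Read at 2 days for M. smegmatis and 7 days for M. tuberculosis H37Ra, M. bovis and M. avium. Resazurin 30 μg/mL was then added for one further day. Values are averages of at least two experiments.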

[4] = tested on: Enterococcus faecium; experiment: Antibacterial activity against vancomycin-resistant Enterococcus faecium WCC 0541 assessed as inhibition of bacterial growth by Mueller-Hinton broth based assay
[5] = tested on: Enterococcus faecium; experiment: Antibacterial activity against Enterococcus faecium WCC 0558 assessed as inhibition of bacterial growth by Mueller-Hinton broth based assay
[6] = tested on: Mycolicibacterium fortuitum; experiment: Antimycobacterial activity against Mycobacterium fortuitum ATCC 6891 assessed as inhibition of bacterial growth measured after 2 days by resazurin dye based analysis; settings: ATCC 6891, 48 h, time 2 day
Summary of the method: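 Cultured in 7H9 with 0.2% glycerol, 10% OADC and 0.05% Tween-80. Inoculum diluted to ~5 × 10^5 CFU/mL and confirmed at 3–8 × 10^5 by plating on 7H10 agar. Growth read at 2 days, then 30 μg/mL resazurin added for one more day. Values averaged from at least two experiments.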

[7] = tested on: Enterococcus faecium; experiment: Antibacterial activity against Enterococcus faecium WCC 0499 assessed as inhibition of bacterial growth by Mueller-Hinton broth based assay
[8] = tested on: Staphylococcus aureus; experiment: Antibacterial activity against Staphylococcus aureus ATCC 33591 assessed as reduction in bacterial growth by Mueller-Hinton broth based assay
Summary of the method: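 Broth MIC by standard procedure in Mueller-Hinton broth, for both B. subtilis 168 and S. aureus ATCC 33591.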

[9] = tested on: Enterococcus gallinarum; experiment: Antibacterial activity against vancomycin-resistant Enterococcus gallinarum ATCC 49573 assessed as inhibition of bacterial growth by Mueller-Hinton broth based assay
[10] = tested on: Enterococcus faecium; experiment: Antibacterial activity against Enterococcus faecium WCC 0498 assessed as inhibition of bacterial growth by Mueller-Hinton broth based assay
[11] = tested on: Enterococcus faecium; experiment: Antibacterial activity against Enterococcus faecium WCC 0528 assessed as inhibition of bacterial growth by Mueller-Hinton broth based assay
[12] = tested on: Enterococcus faecium; experiment: Antibacterial activity against vancomycin-resistant Enterococcus faecium ATCC 700221 assessed as inhibition of bacterial growth by Mueller-Hinton broth based assay
[13] = tested on: Enterococcus faecium; experiment: Antibacterial activity against Enterococcus faecium WCC 0587 assessed as inhibition of bacterial growth by Mueller-Hinton broth based assay
[14] = tested on: Enterococcus faecium; experiment: Antibacterial activity against Enterococcus faecium WCC 0534 assessed as inhibition of bacterial growth by Mueller-Hinton broth based assay
[15] = tested on: Enterococcus faecium; experiment: Antibacterial activity against Enterococcus faecium WCC 0502 assessed as inhibition of bacterial growth by Mueller-Hinton broth based assay
[16] = tested on: Enterococcus faecium; experiment: Antibacterial activity against Enterococcus faecium WCC 0492 assessed as inhibition of bacterial growth by Mueller-Hinton broth based assay
[17] = tested on: Enterococcus faecium; experiment: Antibacterial activity against Enterococcus faecium WCC 0516 assessed as inhibition of bacterial growth by Mueller-Hinton broth based assay
[18] = tested on: Enterococcus faecium; experiment: Antibacterial activity against Enterococcus faecium WCC 0545 assessed as inhibition of bacterial growth by Mueller-Hinton broth based assay
[19] = tested on: Enterococcus faecium; experiment: Antibacterial activity against Enterococcus faecium WCC 0524 assessed as inhibition of bacterial growth by Mueller-Hinton broth based assay
[20] = tested on: Enterococcus faecium; experiment: Antibacterial activity against wild type Enterococcus faecium ATCC 19434 assessed as inhibition of bacterial growth by Mueller-Hinton broth based assay
[21] = tested on: Enterococcus faecium; experiment: Antibacterial activity against Enterococcus faecium WCC 0506 assessed as inhibition of bacterial growth by Mueller-Hinton broth based assay
[22] = tested on: Enterococcus faecium; experiment: Antibacterial activity against Enterococcus faecium WCC 0533 assessed as inhibition of bacterial growth by Mueller-Hinton broth based assay
[23] = tested on: Enterococcus faecium; experiment: Antibacterial activity against Enterococcus faecium WCC 0495 assessed as inhibition of bacterial growth by Mueller-Hinton broth based assay
[24] = tested on: Enterococcus faecium; experiment: Antibacterial activity against Enterococcus faecium WCC 0586 assessed as inhibition of bacterial growth by Mueller-Hinton broth based assay
[25] = tested on: Enterococcus faecium; experiment: Antibacterial activity against Enterococcus faecium WCC 0500 assessed as inhibition of bacterial growth by Mueller-Hinton broth based assay
[26] = tested on: Enterococcus faecium; experiment: Antibacterial activity against Enterococcus faecium WCC 0537 assessed as inhibition of bacterial growth by Mueller-Hinton broth based assay
[27] = tested on: Enterococcus faecium; experiment: Antibacterial activity against Enterococcus faecium WCC 0553 assessed as inhibition of bacterial growth by Mueller-Hinton broth based assay

Question: Which MIC [1] does the source give for CN1C(=O)[C@@H]2NC(=O)[C@@H]3NC(=O)[C@@H](c4ccc(O)cc4)NC(=O)[C@H](NC(=O)C(N)c4ccc(O)cc4)Cc4c[nH]c5cc(ccc45)-c4cc3cc(c4O)Oc3ccc(cc3)C[C@H]1C(=O)N[C@@H](C(=O)O)c1ccc(O)c(c1)Oc1ccc2cc1 (some centres not stated) here?
Answer: The MIC was 8 µg/mL (≈ 7.14 µM).

Question: What about the MIC [2] of the same compound?
Answer: Its MIC is 4 µg/mL (≈ 3.57 µM).

Question: And the MIC [3]?
Answer: Its MIC is 8 µg/mL (≈ 7.14 µM).

Question: And the MIC [4]?
Answer: The MIC was 8 µg/mL (≈ 7.14 µM).

Question: And the MIC [5]?
Answer: Its MIC is 8 µg/mL (≈ 7.14 µM).

Question: And the MIC [6]?
Answer: The MIC was 8 µg/mL (≈ 7.14 µM).

Question: And the MIC [7]?
Answer: The MIC was 8 µg/mL (≈ 7.14 µM).

Question: What about the MIC [8] of the same compound?
Answer: Its MIC is 8 µg/mL (≈ 7.14 µM).

Question: And the MIC [9]?
Answer: The MIC was 8 µg/mL (≈ 7.14 µM).

Question: What about the MIC [10] of the same compound?
Answer: Its MIC is 8 µg/mL (≈ 7.14 µM).

Question: And the MIC [11]?
Answer: Its MIC is 8 µg/mL (≈ 7.14 µM).

Question: And the MIC [12]?
Answer: The MIC was 8 µg/mL (≈ 7.14 µM).

Question: And the MIC [13]?
Answer: Its MIC is 8 µg/mL (≈ 7.14 µM).

Question: What about the MIC [14] of the same compound?
Answer: The MIC was 4 µg/mL (≈ 3.57 µM).

Question: And the MIC [15]?
Answer: The MIC was 4 µg/mL (≈ 3.57 µM).

Question: And the MIC [16]?
Answer: The MIC was 8 µg/mL (≈ 7.14 µM).

Question: And the MIC [17]?
Answer: Its MIC is 8 µg/mL (≈ 7.14 µM).

Question: And the MIC [18]?
Answer: Its MIC is 8 µg/mL (≈ 7.14 µM).

Question: What about the MIC [19] of the same compound?
Answer: The MIC was 4 µg/mL (≈ 3.57 µM).

Question: What about the MIC [20] of the same compound?
Answer: Its MIC is 8 µg/mL (≈ 7.14 µM).

Question: What about the MIC [21] of the same compound?
Answer: The MIC was 4 µg/mL (≈ 3.57 µM).

Question: What about the MIC [22] of the same compound?
Answer: The MIC was 8 µg/mL (≈ 7.14 µM).

Question: What about the MIC [23] of the same compound?
Answer: The MIC was 8 µg/mL (≈ 7.14 µM).

Question: What about the MIC [24] of the same compound?
Answer: Its MIC is 8 µg/mL (≈ 7.14 µM).

Question: And the MIC [25]?
Answer: Its MIC is 8 µg/mL (≈ 7.14 µM).

Question: What about the MIC [26] of the same compound?
Answer: The MIC was 8 µg/mL (≈ 7.14 µM).

Question: And the MIC [27]?
Answer: The MIC was 8 µg/mL (≈ 7.14 µM).
